# In ChEMBL document CHEMBL1124397, “A novel class of "GABAergic" agents: 1-aryl-3-(aminoalkylidene)oxindoles” (J Med Chem, 1989):
# Columns and labels:
# [1] = biological target: GABA-A receptor; anion channel (Rattus norvegicus) (UniProt O09028+P15431+P18506+P18508+P19969+P20236+P23574+P23576+P28471+P28473+P30191+P62813+P63079+P63138+Q91ZM7+Q9ES14); assay: Antagonism of mercaptopropionic acid (MPA) induced convulsions in mouse; type: functional, organism-based
# [2] = Ability to displace [3H]flunitrazepam ([3H]-FNP) binding to mouse brain after intraperitoneal administration at a dose 320 umol/kg; type: functional, organism-based; settings: at 320 µmol/kg
# Summary of the method: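 Mice in groups of five got test agent or vehicle ip 1 h before iv [3H]FNP at 200 μCi/kg, then were killed 20 min later by cervical dislocation. Brains were frozen and homogenized in 40 volumes of ice-cold 50 mM Tris-HCl pH 7.7. Triplicate samples were filtered on glass fiber, washed with cold buffer and counted. Bound label is expressed as % of vehicle-treated mice.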
# P23576 = assay: Administered at a dose 320 umol/kg intraperitoneally before [3H]Flunitrazepam ([3H]-FNP) in mouse brain expressed as percent of control; type: functional, tissue-based
# Summary of the method: (§1)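 Mice in groups of five received test compound or vehicle ip 1 h before 200 μCi/kg [3H]FNP iv and were killed 20 min later. Brains were homogenized in 40 volumes of ice-cold 50 mM Tris-HCl pH 7.7. Triplicate 1.0-mL samples were filtered on glass fiber, washed with cold buffer and counted. Bound FNP is given as % of vehicle-treated mice.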
# Mus musculus [3] = assay: Activity to antagonise cyclic GMP after administration of isoniazid in mouse brain; value ranges from 3.2-10; type: functional
# Mus musculus [4] = assay: Activity tested to antagonise cyclic GMP after administration of isoniazid in mouse brain; type: functional
# Mus musculus [5] = assay: Activity to antagonise cyclic GMP after administration of isoniazid in mouse brain; value ranges from 1-3.2; type: functional
# Mus musculus [6] = assay: Compound was tested for enhancement of [3H]Flunitrazepam ([3H]FNP) binding to mouse brain after intraperitoneal administration at a dose 10uM/kg, expressed as percent of control; type: functional; summary of the method: as §1
# Mus musculus [7] = assay: Compound was tested for enhancement of [3H]flunitrazepam ([3H]-FNP) binding to mouse brain after intraperitoneal administration at a dose 3.2uM/kg, expressed as percent of control; type: functional; summary of the method: as §1
# Mus musculus [8] = assay: Compound was tested for enhancement of [3H]Flunitrazepam ([3H]FNP) binding to mouse brain after intraperitoneal administration at a dose 32uM/kg, expressed as percent of control; type: functional; summary of the method: as §1
# [9] = Toxicity was measured in mouse by intraperitoneal administration; value ranges from 32-100; settings: in vivo, ip
# Summary of the method: (§2)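 Mouse LD50 in mg/kg after sc or ip dosing, by the route named in each line.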
# [10] = Toxicity measured in mouse by subcutaneous administration; type: organism-based; settings: in vivo, sc; summary of the method: as §2
# Mus musculus [11] = assay: Activity to antagonise mercaptopropionic acid (MPA) induced convulsions in mouse after subcutaneous administration; type: functional; settings: sc
# Summary of the method: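 Male Swiss CD mice (17–21 g), fasted 18 h, in groups of five. […] One hour later MPA 32 mg/kg ip. Protection meant no convulsions during 10 min of observation.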
# [12] = Toxicity was measured in mouse by intraperitoneal administration; settings: in vivo, ip; summary of the method: as §2
# P23576, sequence (P23576 whole entry): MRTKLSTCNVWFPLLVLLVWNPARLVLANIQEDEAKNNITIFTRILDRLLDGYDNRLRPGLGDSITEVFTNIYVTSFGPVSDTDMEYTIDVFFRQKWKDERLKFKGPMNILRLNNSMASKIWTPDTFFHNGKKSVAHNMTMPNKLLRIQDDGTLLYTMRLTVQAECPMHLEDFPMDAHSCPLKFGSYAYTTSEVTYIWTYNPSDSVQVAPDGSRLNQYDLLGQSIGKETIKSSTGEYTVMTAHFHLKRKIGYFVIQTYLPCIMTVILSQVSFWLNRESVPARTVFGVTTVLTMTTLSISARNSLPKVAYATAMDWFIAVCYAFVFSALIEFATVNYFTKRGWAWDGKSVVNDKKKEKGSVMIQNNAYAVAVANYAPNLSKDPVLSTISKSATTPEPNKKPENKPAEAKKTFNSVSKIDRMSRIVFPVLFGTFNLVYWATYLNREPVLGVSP
Structure (SMILES),ED50 [1] [mg/kg],also measured
CN(C)/C=C1\C(=O)N(c2cccc(-c3ccccc3)c2)c2ccccc21,> 100,
COc1ccc(N2C(=O)/C(=C(/C)N(C)C)c3ccccc32)cc1,> 100,
CCC/N=C/c1c(O)n(-c2cccc(Cl)c2)c2ccccc12,> 56,
O=C1/C(=C\N2CCCCC2)c2ccccc2N1c1cccc(Cl)c1,> 56,[3H]flunitrazepam binding [2]: 131%
COc1ccc(N2C(=O)/C(=C3/CCCN3C)c3ccccc32)cc1F,5.6,Control (P23576): 225%
CN(/C=C1\C(=O)N(c2cccc(Cl)c2)c2ccccc21)Cc1ccccc1,> 100,Control (P23576): 135%
Oc1c(C2=NCCCCC2)c2ccccc2n1-c1cccc(Cl)c1,> 100,Control (P23576): 138%
COc1ccc(N2C(=O)/C(=C(/C)N(C)C)c3ccccc32)cc1F,> 100,[3H]flunitrazepam binding [2]: 157%
CN(C)/C=C1\C(=O)N(c2ccc(Cl)cc2)c2ccccc21,> 100,
CCOc1cccc(N2C(=O)/C(=C\N(C)C)c3ccccc32)c1,27.9,
COc1ccc2c(c1)/C(=C/N(C)C)C(=O)N2c1cccc(Cl)c1,> 100,
CN(C)/C=C1\C(=O)N(c2ccccc2Cl)c2ccccc21,> 100,ED50 (Mus musculus [3]): 3.2 mg/kg
CCN1CCC/C1=C1/C(=O)N(c2cccc(Cl)c2)c2ccccc21,> 100,Control (P23576): 164%
CN(C)/C=C1\C(=O)N(c2cccc(Cl)c2)c2c(Cl)cccc21,> 100,[3H]flunitrazepam binding [2]: 169%
COc1ccc(N2C(=O)/C(=C(/C)N(C)C)c3ccccc32)cc1Cl,2.8,
CN(C)/C(=C1\C(=O)N(c2cccc(Cl)c2)c2ccccc21)c1ccccc1,> 100,
CC(=N)c1c(O)n(-c2ccccc2)c2cc(Cl)ccc12,> 56,
Cc1cccc(N2C(=O)/C(=C\N(C)C)c3ccccc32)c1,14.1,[3H]flunitrazepam binding [2]: 184%
COc1cccc(N2C(=O)/C(=C\N(C)C)c3ccccc32)c1,27.9,[3H]flunitrazepam binding [2]: 217%; ED50 (Mus musculus [4]): < 10 mg/kg
Cc1ccccc1N1C(=O)/C(=C\N(C)C)c2ccccc21,18,
CCO/C=C1\C(=O)N(c2cccc(Cl)c2)c2ccccc21,> 100,
COc1ccc(N2C(=O)/C(=C\N(C)C)c3ccccc32)cc1Cl,7.2,[3H]flunitrazepam binding [2]: 244%
COc1ccc(N2C(=O)/C(=C\N(C)C)c3ccccc32)cc1OC,> 100,[3H]flunitrazepam binding [2]: 138%; ED50 (Mus musculus [4]): < 10 mg/kg
CN1CCC/C1=C1/C(=O)N(c2ccccc2)c2cc(Cl)ccc21,> 100,Control (P23576): 158%
Oc1c(C2=NCCCCC2)c2ccccc2n1-c1ccccc1,> 100,
CSc1ccc(N2C(=O)/C(=C\N(C)C)c3ccccc32)cc1,56,

Structure (SMILES),ED50 [1] [mg/kg],also measured
CN(C)/C=C1\C(=O)N(c2cccc(Cl)c2)c2ccccc21,26.1,ED50 (Mus musculus [5]): 1 mg/kg
CC(=N)c1c(O)n(-c2cccc(Cl)c2)c2ccccc12,> 100,[3H]flunitrazepam binding [2]: 103%
CN(C)/C=C1\C(=O)N(c2cccc(Cl)c2)c2cc(Cl)ccc21,> 100,
CN1CCC/C1=C1/C(=O)N(c2ccc(Cl)cc2)c2ccccc21,> 56,Control (P23576): 127%
O=C1/C(=C\n2ccnc2)c2ccccc2N1c1cccc(Cl)c1,> 100,Control (P23576): 139%
O=C1/C(=C2/CCCN2c2ccccc2)c2ccccc2N1c1cccc(Cl)c1,> 100,Control (P23576): 125%
Oc1c(/C=N/Cc2ccccc2)c2ccccc2n1-c1cccc(Cl)c1,> 100,
CN(C)/C=C1\C(=O)N(c2cccc(C(F)(F)F)c2)c2ccccc21,22.2,[3H]flunitrazepam binding [2]: 131%
CN(C)C(=O)c1cccc(N2C(=O)/C(=C3/CCCN3C)c3ccccc32)c1,> 100,Control (P23576): 164%
O=C1/C(=C2/CCCN2Cc2ccc(Cl)cc2)c2ccccc2N1c1cccc(Cl)c1,> 100,Control (P23576): 131%
COc1ccc(N2C(=O)/C(=C3/CCCN3C)c3ccccc32)cc1Cl,,Control (Mus musculus [6]): 128%; Control (Mus musculus [7]): 115%; Control (Mus musculus [8]): 159%; Control (P23576): 220%; LD50 [9]: 32 mg/kg; LD50 [10]: ≥ 320 mg/kg; ED50 (Mus musculus [11]): 3.6 mg/kg
O=C1/C(=C\N2CCCC2)c2ccccc2N1c1cccc(Cl)c1,> 100,
CN(/C=C1\C(=O)N(c2cccc(Cl)c2)c2ccccc21)c1ccccc1,> 100,[3H]flunitrazepam binding [2]: 133%
C/C(=C1/C(=O)N(c2ccccc2)c2cc(Cl)ccc21)N(C)C,35.9,
C/C(=C1/C(=O)N(c2cccc(Cl)c2)c2ccccc21)N(C)C,13.3,ED50 (Mus musculus [4]): 1 mg/kg
CN(C)/C=C1\C(=O)N(c2cccc(C=O)c2)c2ccccc21,> 100,
COc1c(C)cc(N2C(=O)/C(=C\N(C)C)c3ccccc32)cc1Cl,15.3,
C/C(=C1/C(=O)N(c2ccccc2)c2cc(Cl)ccc21)N1CCCC1,> 56,[3H]flunitrazepam binding [2]: 213%
CN(C)/C=C1\C(=O)N(c2ccc(N(C)C)cc2)c2ccccc21,> 100,
CN(C)/C=C1\C(=O)N(c2cccc(Cl)c2)c2cccc(Cl)c21,> 100,
COc1ccc(-n2c(O)c(C3=NCCC3)c3ccccc32)cc1F,56,
CN1CCC/C1=C1/C(=O)N(c2ccccc2)c2ccccc21,> 100,Control (P23576): 143%
CN(C)/C=C1\C(=O)N(c2cccc(F)c2)c2ccccc21,39.9,
CN1CCCC/C1=C1/C(=O)N(c2cccc(Cl)c2)c2ccccc21,> 100,Control (P23576): 135%
COc1ccc(N2C(=O)/C(=C\N(C)C)c3ccccc32)cc1,48.2,[3H]flunitrazepam binding [2]: 153%
N=C(c1c(O)n(-c2cccc(Cl)c2)c2ccccc12)C(F)(F)F,> 56,

Structure (SMILES),ED50 [1] [mg/kg],also measured
NC(=O)CCC/N=C(\c1ccc(Cl)cc1)c1cc(F)ccc1O [PROGABIDE],> 100,ED50 (Mus musculus [4]): < 32 mg/kg; LD50 [12]: ~1000 mg/kg; LD50 [10]: > 1000 mg/kg
CN1CCC/C1=C1/C(=O)N(c2ccccc2)c2cccc(Cl)c21,> 100,Control (P23576): 190%
CN(C)/C=C1\C(=O)N(c2cccc(Br)c2)c2ccccc21,> 100,
CN(C)/C=C1\C(=O)N(c2cccc(C(=O)N(C)C)c2)c2ccccc21,> 100,
CCCN(/C=C1\C(=O)N(c2cccc(Cl)c2)c2ccccc21)CCC,> 100,
C/C(=C1/C(=O)N(c2cccc(C)c2)c2ccccc21)N(C)C,17.8,
Cc1ccc(N2C(=O)/C(=C\N(C)C)c3ccccc32)cc1,56,
CN(C)/C=C1\C(=O)N(c2cccc(Cl)c2)c2ccc(Cl)cc21,> 100,
COc1ccc(N2C(=O)/C(=C\N(C)C)c3ccccc32)cc1C,9.1,
CN(C)/C=C1\C(=O)N(c2cccc(O)c2)c2ccccc21,> 100,
COc1ccc(Cl)cc1N1C(=O)/C(=C\N(C)C)c2ccccc21,> 100,[3H]flunitrazepam binding [2]: 149%
O=C1/C(=C\N2CCOCC2)c2ccccc2N1c1cccc(Cl)c1,> 100,[3H]flunitrazepam binding [2]: 121%
CN1CCC/C1=C1/C(=O)N(c2cccc(Cl)c2)c2cc(Cl)ccc21,> 100,Control (P23576): 189%
CN(C)/C=C1\C(=O)N(c2cc(Cl)cc(Cl)c2)c2ccccc21,> 100,[3H]flunitrazepam binding [2]: 153%
COc1ccc(N2C(=O)/C(=C\N(C)C)c3ccccc32)cc1F,6.6,[3H]flunitrazepam binding [2]: 194%
C/N=C\c1c(O)n(-c2cccc(Cl)c2)c2ccccc12,> 100,[3H]flunitrazepam binding [2]: 119%
CN(C)/C=C1\C(=O)N(c2cc(Cl)ccc2Cl)c2ccccc21,> 100,[3H]flunitrazepam binding [2]: 147%; ED50 (Mus musculus [4]): ~10 mg/kg
O=C1/C(=C2/CCCN2Cc2ccccc2)c2ccccc2N1c1cccc(Cl)c1,> 100,Control (P23576): 149%
CN(C)/C=C1\C(=O)N(c2ccccc2)c2cc(Cl)ccc21,> 100,
CCc1cccc(N2C(=O)/C(=C\N(C)C)c3ccccc32)c1,14.1,
CCN(/C=C1\C(=O)N(c2cccc(Cl)c2)c2ccccc21)CC,18,
CN(C)/C=C1\C(=O)N(c2cccc(C#N)c2)c2ccccc21,> 100,[3H]flunitrazepam binding [2]: 192%
CN(C)/C=C1\C(=O)N(c2cccc([N+](=O)[O-])c2)c2ccccc21,> 100,[3H]flunitrazepam binding [2]: 171%
CN(C)/C=C1\C(=O)N(c2ccccc2)c2ccccc21,> 100,
CN1CCC/C1=C1/C(=O)N(c2cccc(C#N)c2)c2ccccc21,> 100,Control (P23576): 121%
N=Cc1c(O)n(-c2cccc(Cl)c2)c2ccccc12,22.1,[3H]flunitrazepam binding [2]: 134%
